Experimental data published in ChEMBL document CHEMBL1145439, “Fluorine-18-labeled benzamide analogues for imaging the sigma2 receptor status of solid tumors with positron emission tomography” (J Med Chem, 2007).
Values belong to the compound of their own block, whether it stands above or below them.

What was measured:
[1] = Displacement of [3H]DTG from sigma 2 receptor in rat liver membrane after 120 mins; format: cell membranes
Summary of the method: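 Rat liver membranes (~300 µg protein) incubated with ~5 nM [3H]DTG plus 1 µM (+)-pentazocine to mask σ1 sites, 120 min at room temperature; 10 µM haloperidol defines nonspecific binding; filtration and scintillation counting. One-site nonlinear regression IC50, converted to Ki by Cheng-Prusoff; mean ± SEM.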

[2] = Selectivity for rat liver sigma 2 receptor over guinea pig brain sigma 1 receptor
[3] = Tumor to fat ratio of the drug in mouse EMT6 tumor bearing BALB/c mouse at 10 to 20 uCi after 2 hrs; format: ADME
Summary of the method: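 Tumor-bearing female Balb/c mice (EMT-6 s.c. allograft, ~0.2 cm3) given 10-20 µCi 18F tracer in saline i.v. via tail vein; ≥4 per group; killed 120 min later. Tissues weighed and gamma-counted; ratio = tumor %ID/g divided by that organ's %ID/g.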

Blood [4] = test: Biodistribution in blood of mouse EMT6 tumor bearing BALB/c mouse at 10 to 20 uCi after 5 mins; format: ADME, organism-based; details: in vivo
Summary of the method: (§1)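 EMT-6 cells (5×10^5 in 100 µL PBS) implanted s.c. in scapular region of female Balb/c mice (~2 months, 17-22 g); studied 7-10 days later at ~0.2 cm3 tumor. 18F tracer 10-20 µCi in 100-150 µL saline via tail vein; ≥4 mice per time point; tissue removed at sacrifice, weighed, gamma-counted; %ID/g calculated.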

Blood [5] = test: Biodistribution in blood of mouse EMT6 tumor bearing BALB/c mouse at 10 to 20 uCi after 30 mins; format: ADME, organism-based; details: in vivo, 0.5 h; summary of the method: as §1
Blood [6] = test: Biodistribution in blood of mouse EMT6 tumor bearing BALB/c mouse at 10 to 20 uCi after 60 mins; format: ADME, organism-based; details: in vivo, 1 h; summary of the method: as §1
Blood [7] = test: Biodistribution in blood of mouse EMT6 tumor bearing BALB/c mouse at 10 to 20 uCi after 120 mins; format: ADME, organism-based; details: in vivo, 2 h; summary of the method: as §1
Lung [8] = test: Biodistribution in lung of mouse EMT6 tumor bearing BALB/c mouse at 10 to 20 uCi after 5 mins; format: ADME, organism-based; details: in vivo; summary of the method: as §1
Lung [9] = test: Biodistribution in lung of mouse EMT6 tumor bearing BALB/c mouse at 10 to 20 uCi after 30 mins; format: ADME, organism-based; details: in vivo, 0.5 h; summary of the method: as §1
Lung [10] = test: Biodistribution in lung of mouse EMT6 tumor bearing BALB/c mouse at 10 to 20 uCi after 60 mins; format: ADME, organism-based; details: in vivo, 1 h; summary of the method: as §1
Lung [11] = test: Biodistribution in lung of mouse EMT6 tumor bearing BALB/c mouse at 10 to 20 uCi after 120 mins; format: ADME, organism-based; details: in vivo, 2 h; summary of the method: as §1
Liver [12] = test: Biodistribution in liver of mouse EMT6 tumor bearing BALB/c mouse at 10 to 20 uCi after 5 mins; format: ADME, organism-based; details: in vivo; summary of the method: as §1
Liver [13] = test: Biodistribution in liver of mouse EMT6 tumor bearing BALB/c mouse at 10 to 20 uCi after 30 mins; format: ADME, organism-based; details: in vivo, 0.5 h; summary of the method: as §1
Liver [14] = test: Biodistribution in liver of mouse EMT6 tumor bearing BALB/c mouse at 10 to 20 uCi after 60 mins; format: ADME, organism-based; details: in vivo, 1 h; summary of the method: as §1
Liver [15] = test: Biodistribution in liver of mouse EMT6 tumor bearing BALB/c mouse at 10 to 20 uCi after 120 mins; format: ADME, organism-based; details: in vivo, 2 h; summary of the method: as §1
Kidney [16] = test: Biodistribution in kidney of mouse EMT6 tumor bearing BALB/c mouse at 10 to 20 uCi after 5 mins; format: ADME, organism-based; details: in vivo; summary of the method: as §1
Kidney [17] = test: Biodistribution in kidney of mouse EMT6 tumor bearing BALB/c mouse at 10 to 20 uCi after 30 mins; format: ADME, organism-based; details: in vivo, 0.5 h; summary of the method: as §1
Kidney [18] = test: Biodistribution in kidney of mouse EMT6 tumor bearing BALB/c mouse at 10 to 20 uCi after 60 mins; format: ADME, organism-based; details: in vivo, 1 h; summary of the method: as §1
Kidney [19] = test: Biodistribution in kidney of mouse EMT6 tumor bearing BALB/c mouse at 10 to 20 uCi after 120 mins; format: ADME, organism-based; details: in vivo, 2 h; summary of the method: as §1
Muscle tissue [20] = test: Biodistribution in muscle of EMT6 tumor bearing BALB/c mouse at 10 to 20 uCi after 5 mins; format: ADME, organism-based; details: in vivo; summary of the method: as §1
Muscle tissue [21] = test: Biodistribution in muscle of mouse EMT6 tumor bearing BALB/c mouse at 10 to 20 uCi after 30 mins; format: ADME, organism-based; details: in vivo, 0.5 h; summary of the method: as §1
Muscle tissue [22] = test: Biodistribution in muscle of mouse EMT6 tumor bearing BALB/c mouse at 10 to 20 uCi after 60 mins; format: ADME, organism-based; details: in vivo, 1 h; summary of the method: as §1
Muscle tissue [23] = test: Biodistribution in muscle of mouse EMT6 tumor bearing BALB/c mouse at 10 to 20 uCi after 120 mins; format: ADME, organism-based; details: in vivo, 2 h; summary of the method: as §1
Adipose tissue [24] = test: Biodistribution in fat of mouse EMT6 tumor bearing BALB/c mouse at 10 to 20 uCi after 5 mins; format: ADME, organism-based; details: in vivo; summary of the method: as §1
Adipose tissue [25] = test: Biodistribution in fat of mouse EMT6 tumor bearing BALB/c mouse at 10 to 20 uCi after 30 mins; format: ADME, organism-based; details: in vivo, 0.5 h; summary of the method: as §1
Adipose tissue [26] = test: Biodistribution in fat of mouse EMT6 tumor bearing BALB/c mouse at 10 to 20 uCi after 60 mins; format: ADME, organism-based; details: in vivo, 1 h; summary of the method: as §1
Adipose tissue [27] = test: Biodistribution in fat of mouse EMT6 tumor bearing BALB/c mouse at 10 to 20 uCi after 120 mins; format: ADME, organism-based; details: in vivo, 2 h; summary of the method: as §1
Heart [28] = test: Biodistribution in heart of mouse EMT6 tumor bearing BALB/c mouse at 10 to 20 uCi after 5 mins; format: ADME, organism-based; details: in vivo; summary of the method: as §1
Heart [29] = test: Biodistribution in heart of mouse EMT6 tumor bearing BALB/c mouse at 10 to 20 uCi after 30 mins; format: ADME, organism-based; details: in vivo, 0.5 h; summary of the method: as §1
Heart [30] = test: Biodistribution in heart of mouse EMT6 tumor bearing BALB/c mouse at 10 to 20 uCi after 60 mins; format: ADME, organism-based; details: in vivo, 1 h; summary of the method: as §1
Heart [31] = test: Biodistribution in heart of EMT6 tumor bearing BALB/c mouse at 10 to 20 uCi after 120 mins; format: ADME, organism-based; details: in vivo, 2 h; summary of the method: as §1
Brain [32] = test: Biodistribution in brain of EMT6 tumor bearing BALB/c mouse at 10 to 20 uCi after 5 mins; format: ADME, organism-based; details: in vivo; summary of the method: as §1
Brain [33] = test: Biodistribution in brain of EMT6 tumor bearing BALB/c mouse at 10 to 20 uCi after 30 mins; format: ADME, organism-based; details: in vivo, 0.5 h; summary of the method: as §1
Brain [34] = test: Biodistribution in brain of EMT6 tumor bearing BALB/c mouse at 10 to 20 uCi after 60 mins; format: ADME, organism-based; details: in vivo, 1 h; summary of the method: as §1
Brain [35] = test: Biodistribution in brain of mouse EMT6 tumor bearing BALB/c mouse at 10 to 20 uCi after 120 mins; format: ADME, organism-based; details: in vivo, 2 h; summary of the method: as §1
Bone [36] = test: Biodistribution in bone of mouse EMT6 tumor bearing BALB/c mouse at 10 to 20 uCi after 5 mins; format: ADME, organism-based, Bone element; details: in vivo; summary of the method: as §1
Bone [37] = test: Biodistribution in bone of mouse EMT6 tumor bearing BALB/c mouse at 10 to 20 uCi after 30 mins; format: ADME, organism-based, Bone element; details: in vivo, 0.5 h; summary of the method: as §1
Bone [38] = test: Biodistribution in bone of mouse EMT6 tumor bearing BALB/c mouse at 10 to 20 uCi after 60 mins; format: ADME, organism-based, Bone element; details: in vivo, 1 h; summary of the method: as §1
Bone [39] = test: Biodistribution in bone of mouse EMT6 tumor bearing BALB/c mouse at 10 to 20 uCi after 120 mins; format: ADME, organism-based, Bone element; details: in vivo, 2 h; summary of the method: as §1
EMT6 [40] = test: Biodistribution in tumor of mouse EMT6 tumor bearing BALB/c mouse at 10 to 20 uCi after 5 mins; format: ADME, organism-based; details: emt6, 5 min; summary of the method: as §1
EMT6 [41] = test: Biodistribution in tumor of EMT6 tumor bearing BALB/c mouse 10 to 20 uCi after 30 mins; format: ADME, organism-based; details: emt6, 0.5 h; summary of the method: as §1
EMT6 [42] = test: Biodistribution in tumor of mouse EMT6 tumor bearing BALB/c mouse at 10 to 20 uCi after 60 mins; format: ADME, organism-based; details: emt6, 1 h; summary of the method: as §1
EMT6 [43] = test: Biodistribution in tumor of mouse EMT6 tumor bearing BALB/c mouse at 10 to 20 uCi after 120 mins; format: ADME, organism-based; details: emt6, 2 h; summary of the method: as §1

SMILES: COc1cc2c(cc1OC)CN(CCCCNC(=O)c1cc(Br)ccc1OCC[18F])CC2
Ratio [3]: 6
Drug uptake (Blood [4]): 3.57 % ID/g
Drug uptake (Blood [5]): 2.81 % ID/g
Drug uptake (Blood [6]): 1.69 % ID/g
Drug uptake (Blood [7]): 0.52 % ID/g
Drug uptake (Lung [8]): 12.08 % ID/g
Drug uptake (Lung [9]): 3.08 % ID/g
Drug uptake (Lung [10]): 1.6 % ID/g
Drug uptake (Lung [11]): 0.51 % ID/g
Drug uptake (Liver [12]): 32.6 % ID/g
Drug uptake (Liver [13]): 13.12 % ID/g
Drug uptake (Liver [14]): 5.69 % ID/g
Drug uptake (Liver [15]): 2.3 % ID/g
Drug uptake (Kidney [16]): 42.94 % ID/g
Drug uptake (Kidney [17]): 17.55 % ID/g
Drug uptake (Kidney [18]): 6.92 % ID/g
Drug uptake (Kidney [19]): 1.12 % ID/g
Drug uptake (Muscle tissue [20]): 1.95 % ID/g
Drug uptake (Muscle tissue [21]): 0.98 % ID/g
Drug uptake (Muscle tissue [22]): 0.58 % ID/g
Drug uptake (Muscle tissue [23]): 0.28 % ID/g
Drug uptake (Adipose tissue [24]): 2.85 % ID/g
Drug uptake (Adipose tissue [25]): 0.96 % ID/g
Drug uptake (Adipose tissue [26]): 0.38 % ID/g
Drug uptake (Adipose tissue [27]): 0.15 % ID/g
Drug uptake (Heart [28]): 3.74 % ID/g
Drug uptake (Heart [29]): 1.55 % ID/g
Drug uptake (Heart [30]): 1.04 % ID/g
Drug uptake (Heart [31]): 0.4 % ID/g
Drug uptake (Brain [32]): 1.09 % ID/g
Drug uptake (Brain [33]): 0.4 % ID/g
Drug uptake (Brain [34]): 0.32 % ID/g
Drug uptake (Brain [35]): 0.2 % ID/g
Drug uptake (Bone [36]): 2.9 % ID/g
Drug uptake (Bone [37]): 1.17 % ID/g
Drug uptake (Bone [38]): 1.12 % ID/g
Drug uptake (Bone [39]): 1.28 % ID/g
Drug uptake (EMT6 [40]): 3.28 % ID/g
Drug uptake (EMT6 [41]): 2.59 % ID/g
Drug uptake (EMT6 [42]): 2.09 % ID/g
Drug uptake (EMT6 [43]): 0.96 % ID/g

SMILES: COc1cc2c(cc1OC)CN(CCCCNC(=O)c1cc(C)ccc1OCCF)CC2
Ki [1]: 6.95 nM
Ratio Ki [2]: 48

SMILES: COc1cc2c(cc1OC)CN(CCNC(=O)c1cc(C)ccc1OCCF)CC2
Ki [1]: 102 nM
Ratio Ki [2]: 222

Continued, values first:

Ki [1]: 0.26 nM
Ratio Ki [2]: 8190
SMILES: COc1cc2c(cc1OC)CN(CCCCNC(=O)c1cc(I)cc(OC)c1OCCF)CC2

Ki [1]: 1.06 nM
SMILES: COc1cc2c(cc1OC)CN(CCCCNC(=O)c1cc(I)ccc1OCCF)CC2
